Holding throughout (assay type): cell-based
In assay [1] the test system is HeLa (human cervical cancer cells). Briefly: MTT cytotoxicity assay, HeLa cells. The settings on record: 48 h, read-out: IC50 ± SD HeLa. Put shortly: (§1)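 Cells exposed to test compounds for 48 h; viability read by MTT. IC50 computed from triplicate experiments and reported as mean ± SD, with paclitaxel as positive control. BEAS-2B normal lung epithelial cells assayed alongside the cancer lines.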

In a further assay the test system is MCF-7 (breast cancer). As to the kind of experiment: MTT cytotoxicity assay, MCF-7 cells. The settings on record: Homo sapiens, MCF7, 48 h, read-out: IC50 ± SD MCF-7. The gist of the method:
as §1
Background: Formazan colour is commonly taken as a measure of viable cells.

Assay [2] deals with BEAS-2B (normal human lung epithelial cells). Briefly: MTT cytotoxicity assay, BEAS-2B normal cells. The settings on record: 48 h, read-out: IC50 ± SD BEAS-2B. The gist of the method: as §1
Assay [3] deals with A549 (non-small lung carcinoma) cells. As to the kind of experiment: MTT cytotoxicity assay, A549 cells. The settings on record: Homo sapiens, A549, 48 h, read-out: IC50 ± SD A549. The gist of the method: as §1

As a reminder, the IC50 is the point on the concentration scale where inhibition reaches its midpoint.

As for `C[C@]12CC[C@H](O)C[C@H]1CC[C@@H]1[C@@H]2C[C@@H](O)[C@]2(C)[C@@H](C3=CC(=O)OC3)CC[C@]12O` [Compound 6, digoxigenin], the IC50 in assay [1] was determined as 770 ± 230 nM; with MCF-7 (breast cancer) it was 1440 ± 10 nM; in assay [2] it was 2580 ± 110 nM; in assay [3], 1280 ± 230 nM.
The matching figures for `CC(=O)O[C@H]1C(=O)[C@@]2(C)[C@H]([C@H](OC(=O)c3ccccc3)[C@]3(O)C[C@H](OC(=O)[C@H](O)[C@@H](NC(=O)c4ccccc4)c4ccccc4)C(C)=C1C3(C)C)[C@]1(OC(C)=O)CO[C@@H]1C[C@@H]2O` [Paclitaxel, reference compound]: 20 ± 10 nM, 110 ± 50 nM, 130 ± 30 nM and 60 ± 40 nM.
The matching figures for `CC(=O)O[C@H]1C[C@H](O[C@H]2[C@@H](O)C[C@H](O[C@H]3[C@@H](O)C[C@H](O[C@H]4CC[C@@]5(C)[C@H](CC[C@@H]6[C@@H]5C[C@@H](O)[C@]5(C)[C@@H](C7=CC(=O)OC7)CC[C@]65O)C4)O[C@@H]3C)O[C@@H]2C)O[C@H](C)[C@H]1O` [Compound 8, acetyldigoxin]: 130 ± 7 nM, 190 ± 60 nM, 250 ± 60 nM and 150 ± 10 nM.
The matching figures for `CC(=O)O[C@H]1C[C@H](O[C@H]2[C@@H](O)C[C@H](O[C@H]3[C@@H](O)C[C@H](O[C@H]4CC[C@@]5(C)[C@H](CC[C@@H]6[C@@H]5C[C@@H](O)[C@]5(C)[C@@H](C7=CC(=O)OC7)CC[C@]65O)C4)O[C@@H]3C)O[C@@H]2C)O[C@H](C)[C@H]1O[C@@H]1O[C@H](CO)[C@@H](O)[C@H](O)[C@H]1O` [Compound 9, lanatoside C]: 130 ± 13 nM, 240 ± 110 nM, 370 ± 100 nM and 190 ± 30 nM.
